Each block holds one compound with its values, some of them ahead of it.
Legend:
Type in all cases: ADME
[1] = target: T1, UDP-glucuronosyltransferase 1A10 (Homo sapiens, UniProt Q9HAW8); experiment: Inhibition of recombinant human C-terminal His-tagged UGT1A10 after 15 to 60 mins by Michaelis-Menten equation analysis in presence of UDPGA
T1 sequence (Q9HAW8 whole entry): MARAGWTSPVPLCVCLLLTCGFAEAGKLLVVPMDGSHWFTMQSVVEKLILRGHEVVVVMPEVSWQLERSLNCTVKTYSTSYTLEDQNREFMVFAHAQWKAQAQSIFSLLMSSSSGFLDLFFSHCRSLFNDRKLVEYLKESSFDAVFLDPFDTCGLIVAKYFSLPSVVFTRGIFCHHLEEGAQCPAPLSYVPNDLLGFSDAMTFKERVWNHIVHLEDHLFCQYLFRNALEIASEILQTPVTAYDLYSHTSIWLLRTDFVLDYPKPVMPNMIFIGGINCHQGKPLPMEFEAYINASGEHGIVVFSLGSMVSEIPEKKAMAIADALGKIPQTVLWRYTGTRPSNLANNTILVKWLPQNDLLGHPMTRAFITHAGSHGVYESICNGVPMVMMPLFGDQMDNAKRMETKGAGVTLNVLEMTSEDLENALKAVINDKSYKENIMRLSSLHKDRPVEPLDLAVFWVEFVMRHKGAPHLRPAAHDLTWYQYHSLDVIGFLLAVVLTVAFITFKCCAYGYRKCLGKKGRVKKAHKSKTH
Outline: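 Kinetics with His-tagged UGT-enriched insect-cell membranes (5 or 50 µg): aglycone 0.2–300 µM in 10% DMSO, 5 mM UDPGA, 10 mM MgCl₂, 50 mM phosphate pH 7.4, 15–60 min at 37°C. Substrate consumption kept at or below 10%. Glucuronides quantified by HPLC in triplicate, rates normalized to expression, and data fitted to Michaelis-Menten.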

[2] = target: T2, UDP-glucuronosyltransferase 2B17 (Homo sapiens, UniProt O75795); experiment: Drug metabolism assessed as recombinant human C-terminal His-tagged UGT2B17-mediated estradiol-17-glucuronide formation at 200 uM after 15 to 60 mins by HPLC analysis in presence of UDPGA; conditions: recombinant enzyme
T2 sequence (O75795 whole entry): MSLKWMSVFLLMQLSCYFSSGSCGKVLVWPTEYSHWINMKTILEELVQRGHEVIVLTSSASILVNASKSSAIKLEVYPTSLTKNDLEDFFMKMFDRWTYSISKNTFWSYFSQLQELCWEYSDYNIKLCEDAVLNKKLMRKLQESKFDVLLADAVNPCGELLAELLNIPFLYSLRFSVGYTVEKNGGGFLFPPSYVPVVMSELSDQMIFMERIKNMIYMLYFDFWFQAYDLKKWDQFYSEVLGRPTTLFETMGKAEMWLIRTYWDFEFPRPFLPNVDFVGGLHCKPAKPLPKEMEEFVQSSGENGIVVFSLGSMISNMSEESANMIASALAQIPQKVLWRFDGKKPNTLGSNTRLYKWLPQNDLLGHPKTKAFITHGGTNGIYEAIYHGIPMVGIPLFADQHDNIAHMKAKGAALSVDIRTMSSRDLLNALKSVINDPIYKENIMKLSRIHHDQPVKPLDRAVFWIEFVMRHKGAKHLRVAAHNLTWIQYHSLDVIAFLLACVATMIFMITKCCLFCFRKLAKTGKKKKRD
Outline: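 Screening at a single substrate concentration of 200 μM, in triplicate. The reaction used 5 or 50 µg of UGT-enriched insect cell membranes in 50 mM phosphate pH 7.4 with 10 mM MgCl₂ and 5 mM UDPGA, 10% final DMSO. Incubation was 15–60 min at 37°C. Perchloric acid stopped the reaction and supernatants were analysed by HPLC. Controls lacked UDPGA. Rates were normalized to relative UGT expression level.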

[3] = Drug metabolism in human intestine microsomes assessed as estriol-3-glucuronide formation after 15 to 60 mins by Michaelis-Menten equation analysis in presence of UDPGA
Outline: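 Pooled human intestine microsomes (6 donors), 0.5 or 10 µg, with alamethicin at 5% of total protein. Incubated with 50 mM phosphate pH 7.4, 10 mM MgCl₂, 5 mM UDPGA and 10% DMSO for 15–60 min at 37°C. Each glucuronide regioisomer quantified by HPLC, in triplicate, with substrate consumption at or below 10%.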

[4] = target: T3, UDP-glucuronosyltransferase 1A8 (Homo sapiens, UniProt Q9HAW9); experiment: Drug metabolism assessed as recombinant human C-terminal His-tagged UGT1A8-mediated estriol-3-glucuronide formation at 200 uM after 15 to 60 mins by HPLC analysis in presence of UDPGA; conditions: recombinant enzyme
T3 sequence (Q9HAW9 whole entry): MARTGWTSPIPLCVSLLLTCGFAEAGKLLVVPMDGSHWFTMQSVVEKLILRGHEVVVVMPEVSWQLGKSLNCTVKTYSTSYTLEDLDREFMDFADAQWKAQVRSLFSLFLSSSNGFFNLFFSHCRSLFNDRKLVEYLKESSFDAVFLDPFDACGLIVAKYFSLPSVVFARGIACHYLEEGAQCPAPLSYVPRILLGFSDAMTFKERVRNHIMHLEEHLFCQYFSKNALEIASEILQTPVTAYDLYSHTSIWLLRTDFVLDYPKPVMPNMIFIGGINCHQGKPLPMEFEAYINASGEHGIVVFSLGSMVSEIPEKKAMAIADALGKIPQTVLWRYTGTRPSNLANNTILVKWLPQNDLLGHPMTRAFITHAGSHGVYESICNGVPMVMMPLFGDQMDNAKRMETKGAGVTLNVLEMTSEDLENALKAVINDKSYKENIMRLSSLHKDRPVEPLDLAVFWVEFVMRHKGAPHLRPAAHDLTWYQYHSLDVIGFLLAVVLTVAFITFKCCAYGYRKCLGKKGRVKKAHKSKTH
Outline: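 Screen at 200 µM substrate (DMSO, 10% final) with 5 or 50 µg UGT-enriched insect-cell membranes in 50 mM phosphate pH 7.4, 10 mM MgCl2, 5 mM UDPGA; 37°C, 15–60 min. Stopped with perchloric acid, then iced and centrifuged; glucuronides resolved by HPLC. Triplicates with no-UDPGA controls; ≤10% substrate consumed; rates normalized to relative UGT expression (UGT1A7 15.5, UGT1A8 1.4; UGT1A3 = 1.0).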

Ki [1]: 98.1 µM
SMILES: C[C@]12CC[C@@H]3c4ccc(O)cc4CC[C@H]3[C@@H]1C[C@H](O)[C@@H]2O [EPIESTRIOL]

Drug metabolism [2]: metabolite_detected
SMILES: C[C@]12CC[C@@H]3c4ccc(O)cc4CC[C@H]3[C@@H]1CC[C@@H]2O [ESTRADIOL]

Km [3]: 75 µM
Vmax [3]: 839 pmol/min/mg
Drug metabolism [4]: metabolite_detected
SMILES: C[C@]12CC[C@@H]3c4ccc(O)cc4CC[C@H]3[C@@H]1C[C@@H](O)[C@@H]2O [ESTRIOL]

From ChEMBL document CHEMBL3525985, “Regiospecificity and stereospecificity of human UDP-glucuronosyltransferases in the glucuronidation of estriol, 16-epiestriol, 17-epiestriol, and 13-epiestradiol” (Drug Metab Dispos, 2013)
